According to ChEMBL document CHEMBL1134493, “2-(2-Oxo-1,4-dihydro-2H-quinazolin-3-yl)- and 2-(2,2-dioxo-1,4-dihydro-2H-2lambda6-benzo[1,2,6]thiadiazin-3-yl)-N-hydroxy-acetamides as potent and selective peptide deformylase inhibitors” (J Med Chem, 2001):
In brackets after ≈: the same amount, converted by molar mass.

Key:
[1] = test system: Haemophilus influenzae; experiment: In vitro antibacterial activity against Haemophilus influenzae 11; assay type: functional
In short: (§1)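 Broth microdilution MIC per NCCLS guidelines; strains from in-house collection (ATCC and hospital isolates) stored at -80 °C; E. coli tested as permeable outer-membrane mutant DC2. MIC taken as lowest concentration preventing visible growth after 18 to 24 h at 37 °C.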

[2] = test system: Escherichia coli; experiment: In vitro antibacterial activity against Escherichia coli; assay type: functional; in short: as §1
[3] = test system: Moraxella catarrhalis; experiment: In vitro antibacterial activity against Moraxella catarrhalis RA21; assay type: functional; in short: as §1
[4] = target: T1, Peptide deformylase (Escherichia coli, UniProt Q9JN24); experiment: Inhibition of the isolated native Escherichia coli peptide deformylase (PDF)
T1 sequence (Q9JN24 whole entry): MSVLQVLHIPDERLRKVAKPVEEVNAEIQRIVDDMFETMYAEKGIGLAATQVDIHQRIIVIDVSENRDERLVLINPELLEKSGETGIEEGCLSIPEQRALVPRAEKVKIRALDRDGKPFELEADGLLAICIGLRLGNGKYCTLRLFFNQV

[5] = target: Neprilysin (Homo sapiens, UniProt P08473); experiment: Inhibition against neutral endopeptidase
Chain of Neprilysin (P08473 whole entry): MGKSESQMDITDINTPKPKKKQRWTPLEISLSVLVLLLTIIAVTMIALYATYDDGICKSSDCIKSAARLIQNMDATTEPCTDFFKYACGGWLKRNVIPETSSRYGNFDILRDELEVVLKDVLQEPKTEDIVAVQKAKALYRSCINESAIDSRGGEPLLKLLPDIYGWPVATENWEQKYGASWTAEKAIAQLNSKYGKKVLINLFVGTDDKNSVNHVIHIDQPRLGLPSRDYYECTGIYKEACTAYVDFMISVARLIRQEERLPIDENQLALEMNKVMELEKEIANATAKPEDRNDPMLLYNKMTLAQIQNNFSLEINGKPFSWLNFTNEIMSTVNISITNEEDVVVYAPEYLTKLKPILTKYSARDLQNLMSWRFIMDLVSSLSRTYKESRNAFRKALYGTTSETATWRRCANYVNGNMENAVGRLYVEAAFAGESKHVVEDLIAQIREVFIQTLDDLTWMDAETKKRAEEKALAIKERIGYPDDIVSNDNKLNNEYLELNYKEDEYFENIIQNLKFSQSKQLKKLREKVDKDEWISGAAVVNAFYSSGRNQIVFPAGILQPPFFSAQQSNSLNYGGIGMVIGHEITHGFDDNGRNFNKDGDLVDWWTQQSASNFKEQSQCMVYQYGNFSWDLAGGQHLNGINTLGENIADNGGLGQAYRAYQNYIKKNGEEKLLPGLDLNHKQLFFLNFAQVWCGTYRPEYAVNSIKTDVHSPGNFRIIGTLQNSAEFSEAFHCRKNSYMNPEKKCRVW

[6] = target: Collagenase 3 (Homo sapiens, UniProt P45452); experiment: Inhibition of Collagenase-3, matrix metalloprotease-13 (MMP-13).
[7] = target: T2, Endothelin-converting enzyme 1 (Homo sapiens, UniProt P42892); experiment: Inhibition against endothelin-converting enzyme.
T2 sequence (P42892 whole entry): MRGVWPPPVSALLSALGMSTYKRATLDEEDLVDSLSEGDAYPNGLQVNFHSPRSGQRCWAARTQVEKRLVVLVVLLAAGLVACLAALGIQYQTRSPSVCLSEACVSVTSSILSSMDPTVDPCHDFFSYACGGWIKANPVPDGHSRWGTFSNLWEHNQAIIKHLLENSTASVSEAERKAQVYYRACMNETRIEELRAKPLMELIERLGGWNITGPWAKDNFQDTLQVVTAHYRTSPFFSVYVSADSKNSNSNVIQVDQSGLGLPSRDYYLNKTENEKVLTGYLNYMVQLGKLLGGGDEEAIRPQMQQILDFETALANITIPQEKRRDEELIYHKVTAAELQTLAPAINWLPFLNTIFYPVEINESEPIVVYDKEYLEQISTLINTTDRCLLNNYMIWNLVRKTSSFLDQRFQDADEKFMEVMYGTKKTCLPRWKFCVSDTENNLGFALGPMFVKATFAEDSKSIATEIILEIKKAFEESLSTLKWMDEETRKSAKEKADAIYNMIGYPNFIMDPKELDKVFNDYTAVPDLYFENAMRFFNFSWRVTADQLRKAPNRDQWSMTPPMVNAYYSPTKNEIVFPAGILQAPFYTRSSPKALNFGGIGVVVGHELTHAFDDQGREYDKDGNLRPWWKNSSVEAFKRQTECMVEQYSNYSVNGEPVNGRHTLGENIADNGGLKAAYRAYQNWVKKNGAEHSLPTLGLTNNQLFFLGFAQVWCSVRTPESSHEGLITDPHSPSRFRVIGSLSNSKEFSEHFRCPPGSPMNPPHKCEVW

[8] = target: Macrophage metalloelastase (Homo sapiens, UniProt P39900); experiment: Inhibition of human macrophage elastase, matrix metalloprotease-12 (MMP-12).
Chain of Macrophage metalloelastase (P39900 whole entry): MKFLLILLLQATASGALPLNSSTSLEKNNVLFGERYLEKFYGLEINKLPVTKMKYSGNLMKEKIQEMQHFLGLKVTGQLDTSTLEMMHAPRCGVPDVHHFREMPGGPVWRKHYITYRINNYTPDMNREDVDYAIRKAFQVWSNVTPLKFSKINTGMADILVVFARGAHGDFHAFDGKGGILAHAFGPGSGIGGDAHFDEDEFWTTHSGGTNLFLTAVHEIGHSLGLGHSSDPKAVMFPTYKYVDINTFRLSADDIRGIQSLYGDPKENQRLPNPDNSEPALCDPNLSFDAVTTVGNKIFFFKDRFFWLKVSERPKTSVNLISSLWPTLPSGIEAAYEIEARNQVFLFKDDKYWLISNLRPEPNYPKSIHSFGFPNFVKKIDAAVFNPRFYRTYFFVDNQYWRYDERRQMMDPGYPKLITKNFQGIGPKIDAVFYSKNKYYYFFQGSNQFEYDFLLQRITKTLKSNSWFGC

[9] = target: Angiotensin-converting enzyme (Homo sapiens, UniProt P12821); experiment: Inhibition against angiotensin I converting enzyme
Chain of Angiotensin-converting enzyme (P12821 whole entry): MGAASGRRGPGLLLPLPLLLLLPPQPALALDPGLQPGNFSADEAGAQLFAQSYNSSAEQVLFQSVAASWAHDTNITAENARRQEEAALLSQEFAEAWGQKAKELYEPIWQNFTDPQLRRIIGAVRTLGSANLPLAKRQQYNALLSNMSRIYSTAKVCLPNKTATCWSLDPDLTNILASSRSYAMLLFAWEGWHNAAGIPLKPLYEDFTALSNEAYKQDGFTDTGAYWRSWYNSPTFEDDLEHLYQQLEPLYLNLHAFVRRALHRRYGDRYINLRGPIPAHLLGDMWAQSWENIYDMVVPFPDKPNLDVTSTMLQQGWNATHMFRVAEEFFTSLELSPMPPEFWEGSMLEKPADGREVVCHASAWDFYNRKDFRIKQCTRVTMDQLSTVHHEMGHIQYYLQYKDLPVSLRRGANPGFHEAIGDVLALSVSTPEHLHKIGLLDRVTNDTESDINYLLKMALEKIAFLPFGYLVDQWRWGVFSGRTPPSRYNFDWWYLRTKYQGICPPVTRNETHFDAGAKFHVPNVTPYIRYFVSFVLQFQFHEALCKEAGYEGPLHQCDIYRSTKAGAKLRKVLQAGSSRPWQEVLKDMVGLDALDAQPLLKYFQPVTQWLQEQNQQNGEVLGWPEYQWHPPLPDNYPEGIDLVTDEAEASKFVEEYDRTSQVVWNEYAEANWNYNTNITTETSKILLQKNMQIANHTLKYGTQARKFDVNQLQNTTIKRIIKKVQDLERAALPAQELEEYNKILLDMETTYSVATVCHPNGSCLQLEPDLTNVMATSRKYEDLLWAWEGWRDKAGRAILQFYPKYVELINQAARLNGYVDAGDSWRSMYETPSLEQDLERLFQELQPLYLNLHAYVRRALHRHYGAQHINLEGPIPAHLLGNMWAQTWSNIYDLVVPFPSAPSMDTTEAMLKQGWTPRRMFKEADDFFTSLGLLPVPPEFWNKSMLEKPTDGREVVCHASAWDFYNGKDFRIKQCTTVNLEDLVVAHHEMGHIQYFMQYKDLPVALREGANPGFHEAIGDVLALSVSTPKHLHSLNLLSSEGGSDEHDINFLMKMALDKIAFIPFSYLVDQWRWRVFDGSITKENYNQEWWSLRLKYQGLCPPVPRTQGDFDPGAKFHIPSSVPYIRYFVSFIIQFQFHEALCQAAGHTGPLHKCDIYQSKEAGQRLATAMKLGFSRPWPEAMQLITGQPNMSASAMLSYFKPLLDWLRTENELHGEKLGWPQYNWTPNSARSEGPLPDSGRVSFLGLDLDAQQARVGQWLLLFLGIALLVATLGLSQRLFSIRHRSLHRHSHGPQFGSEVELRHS

Structure (SMILES)	MIC [1]	MIC [2]	MIC [3]	IC50 [4]	IC50 [5]	IC50 [6]	IC50 [7]	IC50 [8]	IC50 [9]
O=C(CN1Cc2c(Cl)cccc2N(CCCc2ccccc2)S1(=O)=O)NO	32 µg/mL (≈ 78.1 µM)	> 64 µg/mL	8 µg/mL (≈ 19.5 µM)	–	–	–	–	–	–
O=C(CN1Cc2ccccc2NS1(=O)=O)NO	> 64 µg/mL	> 64 µg/mL	> 64 µg/mL	760 nM	–	–	–	–	–
O=C(CN1Cc2c(Br)cccc2NC1=O)NO	16 µg/mL (≈ 53.3 µM)	32 µg/mL (≈ 107 µM)	4 µg/mL (≈ 13.3 µM)	49 nM	–	–	–	–	–
O=C(CN1Cc2c(Cl)cccc2NC1=O)NO	8 µg/mL (≈ 31.3 µM)	16 µg/mL (≈ 62.6 µM)	2 µg/mL (≈ 7.82 µM)	310 nM	> 100 µM	460 nM	> 10 µM	> 100 µM	90 µM
O=C(CN1Cc2c(Cl)cccc2NS1(=O)=O)NO	16 µg/mL (≈ 54.8 µM)	> 64 µg/mL	8 µg/mL (≈ 27.4 µM)	120 nM	> 100 µM	> 500 nM	> 10 µM	> 100 µM	> 100 µM
O=C(CN1Cc2c(Cl)cccc2N(Cc2ccccc2)S1(=O)=O)NO	32 µg/mL (≈ 83.8 µM)	64 µg/mL (≈ 168 µM)	8 µg/mL (≈ 21 µM)	–	–	–	–	–	–
O=C(CN1Cc2c(F)cccc2NS1(=O)=O)NO	> 64 µg/mL	> 64 µg/mL	> 64 µg/mL	870 nM	–	–	–	–	–
O=C(CN1Cc2c(cccc2C(F)(F)F)NS1(=O)=O)NO	32 µg/mL (≈ 98.4 µM)	> 64 µg/mL	8 µg/mL (≈ 24.6 µM)	130 nM	–	–	–	–	–
NNC(=O)CN1Cc2c(Cl)cccc2NC1=O	–	50 µg/mL (≈ 196 µM)	–	27000 nM	–	–	–	–	–
O=C(CN1Cc2c(Br)cccc2NS1(=O)=O)NO	> 64 µg/mL	32 µg/mL (≈ 95.2 µM)	4 µg/mL (≈ 11.9 µM)	98 nM	–	–	–	–	–
CCCCN1c2cccc(Cl)c2CN(CC(=O)NO)S1(=O)=O	64 µg/mL (≈ 184 µM)	> 64 µg/mL	2 µg/mL (≈ 5.75 µM)	590 nM	–	–	–	–	–
O=C(CN1Cc2c(F)cccc2NC1=O)NO	64 µg/mL (≈ 268 µM)	> 64 µg/mL	16 µg/mL (≈ 66.9 µM)	870 nM	–	–	–	–	–
O=C(CN1Cc2c(Cl)cccc2N(CC2CC2)S1(=O)=O)NO	64 µg/mL (≈ 185 µM)	> 64 µg/mL	4 µg/mL (≈ 11.6 µM)	110 nM	–	–	–	–	–
O=C(CN1Cc2c(cccc2C(F)(F)F)NC1=O)NO	64 µg/mL (≈ 221 µM)	64 µg/mL (≈ 221 µM)	8 µg/mL (≈ 27.7 µM)	230 nM	–	–	–	–	–
O=C(CN1Cc2c(Br)cccc2N(CC2CC2)S1(=O)=O)NO	64 µg/mL (≈ 164 µM)	64 µg/mL (≈ 164 µM)	1 µg/mL (≈ 2.56 µM)	–	–	–	–	–	–
O=C(CN1Cc2ccccc2NC1=O)NO	> 64 µg/mL	> 64 µg/mL	> 64 µg/mL	–	–	–	–	–	–
